Experimental data reported in ChEMBL document CHEMBL4689842, “EUbOPEN Chemogenomics Library wave 1” (2021).

Tested on: HEK-293T
Experiment: Multiplex assay against HEK293T;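 for Population Tubulin-Different-Phenotype (%): share of the cells with healthy nuclei that show this phenotype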
Assay type: toxicity, cell-based
Conditions: human
Procedure, shortened: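 Hoechst33342, BioTracker Green Microtubule Cytoskeleton Dye, MitoTracker Red and Annexin V Alexa Fluor 680 were added to live cells at seeding, and imaging on a CQ1 microscope at 37°C and 5% CO2 followed compound addition. Gating by CellPathfinder machine learning separated cells into Hoechst high-intensity objects or normal cells, then normal cells into healthy, pyknosed or fragmented nuclei, then pyknosed cells into mitotic or apoptotic. Per cents of healthy-nucleus cells are reported for the tubulin, mitochondrial-mass and membrane-permeability phenotypes.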

[1] = 12 h, 1 µM, compound concentration 1 uM, replicate 1
[2] = 12 h, 1 µM, compound concentration 1 uM, replicate 2
[3] = 12 h, 10 µM, compound concentration 10 uM, replicate 1
[4] = 12 h, 10 µM, compound concentration 10 uM, replicate 2
[5] = 24 h, 1 µM, compound concentration 1 uM, replicate 1
[6] = 24 h, 1 µM, compound concentration 1 uM, replicate 2
[7] = 24 h, 10 µM, compound concentration 10 uM, replicate 1
[8] = 24 h, 10 µM, compound concentration 10 uM, replicate 2
[9] = 48 h, 1 µM, compound concentration 1 uM, replicate 1
[10] = 48 h, 1 µM, compound concentration 1 uM, replicate 2
[11] = 48 h, 10 µM, compound concentration 10 uM, replicate 1
[12] = 48 h, 10 µM, compound concentration 10 uM, replicate 2

CN1CCC[C@@H]1CCO[C@](C)(c1ccccc1)c1ccc(Cl)cc1.O=C(O)/C=C/C(=O)O [CLEMASTINE FUMARATE]
Population Apoptotic (%) [1]: 56%
Population Fragmented Nuclei (%) [1]: 10%
Population Healthy Nuclei (%) [1]: 23%
Population Hoechst High Intensity Objects (%) [1]: 9%
Population Membrane Permeable-Phenotype (%) [1]: 5%
Population Mitochondria Different-Phenotype (%) [1]: 96%
Population Mitotic Cells (%) [1]: 43%
Population Normal (%) [1]: 90%
Population Pyknosed Nuclei (%) [1]: 65%
Population Tubulin-Different-Phenotype (%) [1]: 78%
Total Cell Count [1]: 278
Population Apoptotic (%) [2]: 25%
Population Fragmented Nuclei (%) [2]: 4%
Population Healthy Nuclei (%) [2]: 32%
Population Hoechst High Intensity Objects (%) [2]: 3%
Population Membrane Permeable-Phenotype (%) [2]: 13%
Population Mitochondria Different-Phenotype (%) [2]: 48%
Population Mitotic Cells (%) [2]: 75%
Population Normal (%) [2]: 96%
Population Pyknosed Nuclei (%) [2]: 62%
Population Tubulin-Different-Phenotype (%) [2]: 52%
Total Cell Count [2]: 217
Population Apoptotic (%) [3]: 92%
Population Fragmented Nuclei (%) [3]: 14%
Population Healthy Nuclei (%) [3]: 17%
Population Hoechst High Intensity Objects (%) [3]: 18%
Population Membrane Permeable-Phenotype (%) [3]: 6%
Population Mitochondria Different-Phenotype (%) [3]: 100%
Population Mitotic Cells (%) [3]: 7%
Population Normal (%) [3]: 81%
Population Pyknosed Nuclei (%) [3]: 67%
Population Tubulin-Different-Phenotype (%) [3]: 93%
Total Cell Count [3]: 209
Population Apoptotic (%) [4]: 85%
Population Fragmented Nuclei (%) [4]: 6%
Population Healthy Nuclei (%) [4]: 15%
Population Hoechst High Intensity Objects (%) [4]: 6%
Population Membrane Permeable-Phenotype (%) [4]: 4%
Population Mitochondria Different-Phenotype (%) [4]: 96%
Population Mitotic Cells (%) [4]: 14%
Population Normal (%) [4]: 93%
Population Pyknosed Nuclei (%) [4]: 78%
Population Tubulin-Different-Phenotype (%) [4]: 92%
Total Cell Count [4]: 172
Population Apoptotic (%) [5]: 59%
Population Fragmented Nuclei (%) [5]: 12%
Population Healthy Nuclei (%) [5]: 18%
Population Hoechst High Intensity Objects (%) [5]: 21%
Population Membrane Permeable-Phenotype (%) [5]: 0%
Population Mitochondria Different-Phenotype (%) [5]: 95%
Population Mitotic Cells (%) [5]: 40%
Population Normal (%) [5]: 78%
Population Pyknosed Nuclei (%) [5]: 68%
Population Tubulin-Different-Phenotype (%) [5]: 63%
Total Cell Count [5]: 274
Population Apoptotic (%) [6]: 42%
Population Fragmented Nuclei (%) [6]: 7%
Population Healthy Nuclei (%) [6]: 60%
Population Hoechst High Intensity Objects (%) [6]: 1%
Population Membrane Permeable-Phenotype (%) [6]: 4%
Population Mitochondria Different-Phenotype (%) [6]: 56%
Population Mitotic Cells (%) [6]: 57%
Population Normal (%) [6]: 98%
Population Pyknosed Nuclei (%) [6]: 32%
Population Tubulin-Different-Phenotype (%) [6]: 60%
Total Cell Count [6]: 273
Population Fragmented Nuclei (%) [7]: 15%
Population Healthy Nuclei (%) [7]: 11%
Population Hoechst High Intensity Objects (%) [7]: 23%
Population Membrane Permeable-Phenotype (%) [7]: 0%
Population Mitochondria Different-Phenotype (%) [7]: 100%
Population Normal (%) [7]: 76%
Population Pyknosed Nuclei (%) [7]: 72%
Population Tubulin-Different-Phenotype (%) [7]: 94%
Total Cell Count [7]: 211
Population Apoptotic (%) [8]: 92%
Population Fragmented Nuclei (%) [8]: 4%
Population Healthy Nuclei (%) [8]: 20%
Population Hoechst High Intensity Objects (%) [8]: 6%
Population Membrane Permeable-Phenotype (%) [8]: 6%
Population Mitochondria Different-Phenotype (%) [8]: 93%
Population Mitotic Cells (%) [8]: 7%
Population Normal (%) [8]: 93%
Population Pyknosed Nuclei (%) [8]: 74%
Population Tubulin-Different-Phenotype (%) [8]: 93%
Total Cell Count [8]: 159
Population Apoptotic (%) [9]: 66%
Population Fragmented Nuclei (%) [9]: 21%
Population Healthy Nuclei (%) [9]: 11%
Population Hoechst High Intensity Objects (%) [9]: 23%
Population Membrane Permeable-Phenotype (%) [9]: 4%
Population Mitochondria Different-Phenotype (%) [9]: 88%
Population Mitotic Cells (%) [9]: 33%
Population Normal (%) [9]: 76%
Population Pyknosed Nuclei (%) [9]: 66%
Population Tubulin-Different-Phenotype (%) [9]: 72%
Total Cell Count [9]: 276
Population Apoptotic (%) [10]: 21%
Population Fragmented Nuclei (%) [10]: 4%
Population Healthy Nuclei (%) [10]: 81%
Population Hoechst High Intensity Objects (%) [10]: 1%
Population Membrane Permeable-Phenotype (%) [10]: 5%
Population Mitochondria Different-Phenotype (%) [10]: 29%
Population Mitotic Cells (%) [10]: 78%
Population Normal (%) [10]: 98%
Population Pyknosed Nuclei (%) [10]: 13%
Population Tubulin-Different-Phenotype (%) [10]: 60%
Total Cell Count [10]: 406
Population Apoptotic (%) [11]: 86%
Population Fragmented Nuclei (%) [11]: 24%
Population Healthy Nuclei (%) [11]: 1%
Population Hoechst High Intensity Objects (%) [11]: 23%
Population Membrane Permeable-Phenotype (%) [11]: 0%
Population Mitochondria Different-Phenotype (%) [11]: 100%
Population Mitotic Cells (%) [11]: 13%
Population Normal (%) [11]: 76%
Population Pyknosed Nuclei (%) [11]: 73%
Population Tubulin-Different-Phenotype (%) [11]: 66%
Total Cell Count [11]: 230
Population Apoptotic (%) [12]: 97%
Population Fragmented Nuclei (%) [12]: 14%
Population Healthy Nuclei (%) [12]: 15%
Population Hoechst High Intensity Objects (%) [12]: 8%
Population Membrane Permeable-Phenotype (%) [12]: 8%
Population Mitochondria Different-Phenotype (%) [12]: 83%
Population Mitotic Cells (%) [12]: 2%
Population Normal (%) [12]: 91%
Population Pyknosed Nuclei (%) [12]: 69%
Population Tubulin-Different-Phenotype (%) [12]: 75%
Total Cell Count [12]: 168
